Data from ChEMBL document CHEMBL5303300, “EUbOPEN Chemogenomics Library - Multiplex” (2023).
Several values for one entry are separate records, joined by “and”; a condition that tells them apart may be missing. Equal entries are not always repeated.

Tested on: U2OS
Experiment: Multiplex assay against U2OS
Type: toxicity, cell-based
Conditions: human, number of replicates 2
Method in brief: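 Live cells carried four stains from seeding: Hoechst33342, BioTracker Green Microtubule Cytoskeleton Dye, MitoTracker Red and Annexin V Alexa Fluor 680. They were imaged on a CQ1 microscope at 37°C and 5% CO2 after compound addition. Using CellPathfinder machine-learning gating, cells were split into Hoechst high-intensity objects or normal cells, normal cells into healthy, pyknosed or fragmented nuclei, and pyknosed cells into mitotic or apoptotic; tubulin, mitochondrial-mass and membrane-permeability phenotypes are per cents of healthy-nucleus cells.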

[1] = 12 h, 1 µM, compound concentration 1 uM
[2] = 12 h, 10 µM, compound concentration 10 uM
[3] = 24 h, 1 µM, compound concentration 1 uM
[4] = 24 h, 10 µM, compound concentration 10 uM
[5] = 48 h, 1 µM, compound concentration 1 uM
[6] = 48 h, 10 µM, compound concentration 10 uM

For `CCN1CCN(Cc2ccc(C(=O)Nc3ccc(C)c(Oc4ccc5c(c4)CC(=O)N5)c3)cc2C(F)(F)F)CC1.Cl.Cl`, the “Population Apoptotic (%)” value [1] was 50%, the “Population Healthy Nuclei (%)” value [1] was 82% and 64% and the “Population Hoechst High Intensity Objects (%)” value [1] was 0% and 3%. The “Population Membrane Permeable-Phenotype (%)” value [1] was 0%, the “Population Mitochondria Different-Phenotype (%)” value [1] was 4% and 0% and the “Population Mitotic Cells (%)” value [1] was 50%. For the same compound, the “Population Normal (%)” value [1] was 100% and 96%, the “Population Pyknosed Nuclei (%)” value [1] was 12% and 19% and the “Population Tubulin-Different-Phenotype (%)” value [1] was 60% and 40%. The “Population Apoptotic (%)” value [2] was 42% and 45%, the “Population Fragmented Nuclei (%)” value [2] was 15% and 8% and the “Population Healthy Nuclei (%)” value [2] was 57% and 69%. For the same compound, the “Population Hoechst High Intensity Objects (%)” value [2] was 1% and 0%, the “Population Membrane Permeable-Phenotype (%)” value [2] was 33% and 14% and the “Population Mitochondria Different-Phenotype (%)” value [2] was 46%. The “Population Mitotic Cells (%)” value [2] was 57% and 54%, the “Population Normal (%)” value [2] was 98% and 100% and the “Population Pyknosed Nuclei (%)” value [2] was 26% and 22%. For the same compound, the “Population Tubulin-Different-Phenotype (%)” value [2] was 83% and 81%, the “Population Apoptotic (%)” value [3] was 66% and 63% and the “Population Fragmented Nuclei (%)” value [3] was 5% and 2%. The “Population Healthy Nuclei (%)” value [3] was 71% and 81%, the “Population Hoechst High Intensity Objects (%)” value [3] was 2% and 0% and the “Population Membrane Permeable-Phenotype (%)” value [3] was 0%. The “Population Mitochondria Different-Phenotype (%)” value [3] was 7% and 3%, the “Population Mitotic Cells (%)” value [3] was 33% and 36% and the “Population Normal (%)” value [3] was 97% and 100%. For the same compound, the “Population Pyknosed Nuclei (%)” value [3] was 23% and 15%, the “Population Tubulin-Different-Phenotype (%)” value [3] was 51% and 64% and the “Population Apoptotic (%)” value [4] was 65% and 64%. For the same compound, the “Population Fragmented Nuclei (%)” value [4] was 12% and 8%, the “Population Healthy Nuclei (%)” value [4] was 54% and 64% and the “Population Hoechst High Intensity Objects (%)” value [4] was 0%. The “Population Membrane Permeable-Phenotype (%)” value [4] was 29% and 26%, the “Population Mitochondria Different-Phenotype (%)” value [4] was 76% and 74% and the “Population Mitotic Cells (%)” value [4] was 35%. The “Population Normal (%)” value [4] was 100%, the “Population Pyknosed Nuclei (%)” value [4] was 32% and 27% and the “Population Tubulin-Different-Phenotype (%)” value [4] was 61% and 86%. The “Population Apoptotic (%)” value [5] was 78% and 66%, the “Population Fragmented Nuclei (%)” value [5] was 4% and 1% and the “Population Healthy Nuclei (%)” value [5] was 72% and 85%. The “Population Hoechst High Intensity Objects (%)” value [5] was 1% and 0%, the “Population Membrane Permeable-Phenotype (%)” value [5] was 4% and 1% and the “Population Mitochondria Different-Phenotype (%)” value [5] was 2% and 1%. The “Population Mitotic Cells (%)” value [5] was 21% and 33%, the “Population Normal (%)” value [5] was 98% and 99% and the “Population Pyknosed Nuclei (%)” value [5] was 22% and 13%. The “Population Tubulin-Different-Phenotype (%)” value [5] was 59% and 70%, the “Population Apoptotic (%)” value [6] was 83% and 80% and the “Population Fragmented Nuclei (%)” value [6] was 9% and 10%. For the same compound, the “Population Healthy Nuclei (%)” value [6] was 29% and 49%, the “Population Hoechst High Intensity Objects (%)” value [6] was 1% and 0% and the “Population Membrane Permeable-Phenotype (%)” value [6] was 66% and 31%. For the same compound, the “Population Mitochondria Different-Phenotype (%)” value [6] was 60% and 81%, the “Population Mitotic Cells (%)” value [6] was 16% and 19% and the “Population Normal (%)” value [6] was 98% and 99%. For the same compound, the “Population Pyknosed Nuclei (%)” value [6] was 60% and 40% and the “Population Tubulin-Different-Phenotype (%)” value [6] was 80% and 81%.

With `CCCNc1ccc2ncc(-c3ccncc3)n2n1` the “Population Apoptotic (%)” value [1] was 60% and 74%, the “Population Healthy Nuclei (%)” value [1] was 58% and 81% and the “Population Hoechst High Intensity Objects (%)” value [1] was 0%. For the same compound, the “Population Membrane Permeable-Phenotype (%)” value [1] was 11% and 2%, the “Population Mitochondria Different-Phenotype (%)” value [1] was 11% and 0% and the “Population Mitotic Cells (%)” value [1] was 40% and 25%. For the same compound, the “Population Normal (%)” value [1] was 100%, the “Population Pyknosed Nuclei (%)” value [1] was 17% and 14% and the “Population Tubulin-Different-Phenotype (%)” value [1] was 76% and 86%. The “Population Apoptotic (%)” value [2] was 81% and 78%, the “Population Healthy Nuclei (%)” value [2] was 35% and 57% and the “Population Hoechst High Intensity Objects (%)” value [2] was 0% and 1%. For the same compound, the “Population Membrane Permeable-Phenotype (%)” value [2] was 6% and 8%, the “Population Mitochondria Different-Phenotype (%)” value [2] was 6% and 3% and the “Population Mitotic Cells (%)” value [2] was 18% and 22%. For the same compound, the “Population Normal (%)” value [2] was 100% and 98%, the “Population Pyknosed Nuclei (%)” value [2] was 24% and 33% and the “Population Tubulin-Different-Phenotype (%)” value [2] was 68% and 60%. For the same compound, the “Population Apoptotic (%)” value [3] was 66% and 87%, the “Population Healthy Nuclei (%)” value [3] was 71% and 89% and the “Population Hoechst High Intensity Objects (%)” value [3] was 0%. The “Population Membrane Permeable-Phenotype (%)” value [3] was 10% and 3%, the “Population Mitochondria Different-Phenotype (%)” value [3] was 3% and 1% and the “Population Mitotic Cells (%)” value [3] was 33% and 12%. The “Population Normal (%)” value [3] was 100% and 99%, the “Population Pyknosed Nuclei (%)” value [3] was 7% and the “Population Tubulin-Different-Phenotype (%)” value [3] was 76% and 88%. For the same compound, the “Population Apoptotic (%)” value [4] was 78% and 90%, the “Population Healthy Nuclei (%)” value [4] was 26% and 53% and the “Population Hoechst High Intensity Objects (%)” value [4] was 0% and 2%. For the same compound, the “Population Membrane Permeable-Phenotype (%)” value [4] was 16% and 7%, the “Population Mitochondria Different-Phenotype (%)” value [4] was 8% and 7% and the “Population Mitotic Cells (%)” value [4] was 21% and 9%. For the same compound, the “Population Normal (%)” value [4] was 100% and 97%, the “Population Pyknosed Nuclei (%)” value [4] was 31% and 33% and the “Population Tubulin-Different-Phenotype (%)” value [4] was 66% and 69%. For the same compound, the “Population Apoptotic (%)” value [5] was 57% and 66%, the “Population Healthy Nuclei (%)” value [5] was 71% and 88% and the “Population Hoechst High Intensity Objects (%)” value [5] was 0%. The “Population Membrane Permeable-Phenotype (%)” value [5] was 6% and 3%, the “Population Mitochondria Different-Phenotype (%)” value [5] was 6% and 2% and the “Population Mitotic Cells (%)” value [5] was 42% and 33%. For the same compound, the “Population Normal (%)” value [5] was 100%, the “Population Pyknosed Nuclei (%)” value [5] was 11% and 7% and the “Population Tubulin-Different-Phenotype (%)” value [5] was 69% and 86%. The “Population Apoptotic (%)” value [6] was 81% and 78%, the “Population Healthy Nuclei (%)” value [6] was 23% and 37% and the “Population Hoechst High Intensity Objects (%)” value [6] was 0% and 1%. The “Population Mitochondria Different-Phenotype (%)” value [6] was 23% and 8%, the “Population Mitotic Cells (%)” value [6] was 18% and 21% and the “Population Normal (%)” value [6] was 100% and 98%. The “Population Pyknosed Nuclei (%)” value [6] was 29% and 51% and the “Population Tubulin-Different-Phenotype (%)” value [6] was 46% and 62%.
